Results from ChEMBL document CHEMBL1153554, “Mechanisms by which the G333D mutation in human immunodeficiency virus type 1 Reverse transcriptase facilitates dual resistance to zidovudine and lamivudine” (Antimicrob Agents Chemother, 2008).

Tests used:
[1] = target: Human immunodeficiency virus type 1 reverse transcriptase (Human immunodeficiency virus 1, UniProt Q72547, L210W/M184V/M41L/T215Y); assay: Binding affinity to HIV1 LAI reverse transcriptase M41L/L210W/T215Y/M184V mutant
[2] = tested on: Human immunodeficiency virus 1; assay: Ratio of Kpol to Kd for HIV1 LAI reverse transcriptase M41L/L210W/T215Y/M184V/G333D mutant
Summary of the method: (§1)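 Pre-steady-state rapid quench: 400 nM active-site RT and 40 nM ³²P-P20/T57 DNA T/P were preincubated in 50 mM Tris-HCl pH 7.5, 50 mM KCl, then mixed with nucleotide in the same buffer containing 20 mM MgCl₂. Quenched with 0.3 M EDTA from 10 ms to 30 min, run on urea-PAGE. kobs came from single-exponential fits; kpol and Kd came from a hyperbolic fit versus nucleotide concentration.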

[3] = tested on: Human immunodeficiency virus 1; assay: Binding affinity to HIV1 LAI reverse transcriptase M41L/L210W/T215Y/M184V/G333D mutant relative to wild type
[4] = tested on: Human immunodeficiency virus type 1 reverse transcriptase (Human immunodeficiency virus 1), Q72547 [M41L,L210W,T215Y]; assay: Binding affinity to HIV1 LAI reverse transcriptase M41L/L210W/T215Y mutant relative to wild type
[5] = tested on: Human immunodeficiency virus type 1 reverse transcriptase (Human immunodeficiency virus 1), Q72547 [M41L,L210W,T215Y]; assay: Ratio of Kpol to Kd for HIV1 LAI reverse transcriptase M41L/L210W/T215Y mutant; summary of the method: as §1
[6] = Binding affinity to HIV1 LAI reverse transcriptase M41L/L210W/T215Y/M184V/G333D mutant; set-up: species or system Human immunodeficiency virus 1
[7] = tested on: Human immunodeficiency virus type 1 reverse transcriptase (Human immunodeficiency virus 1), Q72547 [M184V]; assay: Resistance (selectivity ratio) of HIV1 LAI reverse transcriptase M184V mutant relative to wild type
[8] = target: Human immunodeficiency virus type 1 reverse transcriptase (Human immunodeficiency virus 1, UniProt Q72547, M184V); assay: Binding affinity to HIV1 LAI reverse transcriptase M184V mutant
[9] = target: Human immunodeficiency virus type 1 reverse transcriptase (Human immunodeficiency virus 1, UniProt Q72547); assay: Binding affinity to wild type HIV1 LAI reverse transcriptase
Summary of the method: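 Bacterially expressed, purified RT, corrected for active-site concentration, preincubated at 400 nM with 40 nM 5′-³²P-labelled 20-nt DNA primer annealed to a 57-nt DNA template in 50 mM Tris-HCl pH 7.5, 50 mM KCl. It was then rapid-quench mixed 1:1 with nucleotide in the same buffer plus 20 mM MgCl₂. EDTA quench at 10 ms–30 min; urea-PAGE. k_obs fitted single-exponential; K_d from hyperbolic k_obs-versus-concentration fit.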

[10] = tested on: Human immunodeficiency virus type 1 reverse transcriptase (Human immunodeficiency virus 1), Q72547 [M184V]; assay: Ratio of Kpol to Kd for HIV1 LAI reverse transcriptase M184V mutant; summary of the method: as §1
[11] = tested on: Human immunodeficiency virus type 1 reverse transcriptase (Human immunodeficiency virus 1), Q72547 [M41L,L210W,T215Y,M184V]; assay: Ratio of Kpol to Kd for HIV1 LAI reverse transcriptase M41L/L210W/T215Y/M184V mutant; summary of the method: as §1
[12] = target: Human immunodeficiency virus type 1 reverse transcriptase (Human immunodeficiency virus 1) (UniProt Q72547); assay: Ratio of Kpol to Kd for wild type HIV1 LAI reverse transcriptase; summary of the method: as §1
[13] = target: Human immunodeficiency virus type 1 reverse transcriptase (Human immunodeficiency virus 1, UniProt Q72547, L210W/M41L/T215Y); assay: Binding affinity to HIV1 LAI reverse transcriptase M41L/L210W/T215Y mutant
[14] = tested on: Human immunodeficiency virus type 1 reverse transcriptase (Human immunodeficiency virus 1), Q72547 [M41L,L210W,T215Y,M184V]; assay: Binding affinity to HIV1 LAI reverse transcriptase M41L/L210W/T215Y/M184V mutant relative to wild type

Nc1ccn([C@@H]2CS[C@H](COP(=O)(O)OP(=O)(O)OP(=O)(O)O)O2)c(=O)n1 [LAMIVUDINE TRIPHOSPHATE]
Kd [1]: 9.8 µM
Ratio [2]: 0.00028
fold change (FC) [3]: 116
fold change (FC) [4]: 1.5
Ratio [5]: 0.04
Kd [6]: 17.8 µM
fold resistance [7]: 48.8
Kd [8]: 8.2 µM
Kd [9]: 0.37 µM
Ratio [10]: 0.00061
Ratio [11]: 0.0004
Ratio [12]: 0.06
Kd [13]: 0.43 µM
fold change (FC) [14]: 61.8

Cc1cn([C@H]2C[C@H](N=[N+]=[N-])[C@@H](COP(=O)(O)OP(=O)(O)OP(=O)(O)O)O2)c(=O)[nH]c1=O [ZIDOVUDINE TRIPHOSPHATE]
Ratio [2]: 1.1
fold change (FC) [3]: 1.81
fold change (FC) [4]: 1.14
Ratio [5]: 4.26
Kd [6]: 3.81 µM
fold resistance [7]: 1.13
Ratio [10]: 2.41
Ratio [11]: 1.3
Ratio [12]: 4.41
fold change (FC) [14]: 1.76

Cc1cn([C@H]2C[C@H](N=[N+]=[N-])[C@@H](CO[P@](=O)(O)O[P@](=O)(O)OP(=O)(O)O)O2)c(=O)[nH]c1=O [ZIDOVUDINE TRIPHOSPHATE]
Kd [1]: 3.5 µM
Kd [8]: 2.9 µM
Kd [9]: 1.99 µM
Kd [13]: 1.15 µM
